Results on one molecule are retold here after article PMC6044872 (ACS Omega, 2017).

Assay [1] relates to A549 lung adenocarcinoma epithelial cells. The experiment in a line: Flow cytometry binding to A549. It counts as cell-based, human. The gist of the method: (§1)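 Cells were grown 48 h, trypsinized and washed in PBS with 10% FBS. 1.0 × 10^6 cells in 200 μL antibody solution, 2 h on ice. FITC-labelled anti-mouse IgG 1 h on ice, then three washes and resuspension in PBS/10% FBS. Analysed by flow cytometry; histograms overlaid on isotype control antibody.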
Background: A flow cytometer gives signals particle by particle.

The test system of assay [2] is T-47D breast cancer cells. The experiment in a line: Flow cytometry binding to T-47D. It is filed as cell-based, human. A digest of the protocol: as §1
For assay [3], the system named is MUC1 glycopeptides PDT*R-Tn-20-, 40-, 60-, 100-mer and PDT*R-STn-20-, 40-, 60-, 100-mer. It counts as binding. As to conditions: ELISA signals with 20-, 60- and 100-mer glycopeptides. A digest of the protocol:
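Streptavidin (10 μg/mL in 50 mM Tris–HCl, pH 7.5) coated overnight at 4 °C; blocked 2 h at RT. Biotinylated Tn- or STn-glycopeptides (20-, 40-, 60-, 100-mer) captured overnight at 4 °C. Antibody overnight at 4 °C, HRP-anti-mouse IgG 2 h at RT. TMB 30 min, H2SO4 stop, A450. Antibody concentration set separately for each antibody.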
Background: ELISA stands for enzyme-linked immunosorbent assay.

For assay [4], the system named is Calu-3 lung adenocarcinoma cells. The experiment in a line: Flow cytometry binding to Calu-3. It is filed as cell-based, human. The gist of the method: as §1
The test system of assay [5] is H292 mucoepidermoid carcinoma cells. The experiment in a line: Flow cytometry binding to H292. It is filed as cell-based, human. A digest of the protocol: as §1
The test system of assay [6] is 184A1 mammary epithelial cells. The experiment in a line: Flow cytometry binding to 184A1. It is filed as cell-based, human. A digest of the protocol:
as §1

B1: PankoMab: anti-MUC1 antibody (Glycotope, Germany), established using desialylated MUC1 as the immunogen (antibody, chains of the INN, looked up, V domains shown)
VH: EVQLVESGGGLVQPGGSMRLSCVASGFPFSNYWMNWVRQAPGKGLEWVGEIRLKSNNYTTHYAESVKGRFTISRDDSKNSLYLQMNSLKTEDTAVYYCTRHYYFDYWGQGTLVTVSS
VL: DIVMTQSPLSNPVTPGEPASISCRSSKSLLHSNGITYFFWYLQKPGQSPQLLIYQMSNLASGVPDRFSGSGSGTDFTLRISRVEAEDVGVYYCAQNLELPPTFGQGTKVEIK
Take B1: the “Binding to A549 (in words)” value in assay [1] is on record as “hardly bound”. Also, the “Binding to T-47D (in words)” value in assay [2] was “bound only to T-47D”. In addition, in assay [3], the “Tandem-repeat dependence of binding” value is on record as “tandem-repeat-dependent manner”. The “Binding to Calu-3 (in words)” value in assay [4] is listed as “hardly bound”. Further, in assay [5], the “Binding to H292 (in words)” value is reported as “hardly bound”. Besides, the “Binding to 184A1 (in words)” value in assay [6] is recorded as “hardly bound”.
